Test results as given in ChEMBL document CHEMBL1138525 (J Med Chem, 2009).
Activity calls are given as the source filed them. The calls are words filed in the database; no cut-off is given here.

How the values were obtained:
Format in all cases: functional, cell-based
P2Y purinoceptor 2 [1] = target: T1, P2Y purinoceptor 2 (Homo sapiens, UniProt P41231); assay: Agonist activity at N-terminal HA epitope-tagged wild type 4 human P2Y2 receptor expressed in human 1321N1 cells assessed as increase in intracellular calcium level
T1 sequence (P41231 whole entry): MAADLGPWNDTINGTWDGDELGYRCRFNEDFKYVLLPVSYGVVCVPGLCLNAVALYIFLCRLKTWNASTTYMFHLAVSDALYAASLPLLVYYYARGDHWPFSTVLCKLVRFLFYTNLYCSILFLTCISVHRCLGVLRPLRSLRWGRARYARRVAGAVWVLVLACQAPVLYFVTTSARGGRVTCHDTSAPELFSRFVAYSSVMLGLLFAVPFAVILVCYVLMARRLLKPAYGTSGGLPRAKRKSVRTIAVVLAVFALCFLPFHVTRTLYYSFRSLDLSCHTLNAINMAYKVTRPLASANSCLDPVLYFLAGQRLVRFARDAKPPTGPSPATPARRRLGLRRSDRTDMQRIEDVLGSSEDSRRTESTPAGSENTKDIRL
Method in brief: (§1)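 Retrovirally transduced stable 1321N1 astrocytoma lines (wild-type lines of differing expression, or mutants) in suspension, loaded with Oregon Green BAPTA-1/AM for 1 h at room temperature. Cells were plated at 150000 per well in Krebs-HEPES pH 7.4 and held 20 min at 28 °C in the dark.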

[2] = tested on: P2Y purinoceptor 2 (Homo sapiens), P41231 [R180A]; assay: Agonist activity at N-terminal HA epitope-tagged human P2Y2 receptor R180A mutant expressed in human 1321N1 cells assessed as increase in intracellular calcium level relative to carbachol
P2Y purinoceptor 2 (Homo sapiens), P41231 [R180A], sequence (P41231 whole entry R180A): as the sequence (P41231 whole entry) above, with R180A counted along it
Method in brief: as §1, with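 “dark. Agonist was then injected, with fluorescence read at ex 485/em 520 nm for 60 × 0.4 s.” for “dark.”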

P2Y purinoceptor 2 [3] = target: T1, P2Y purinoceptor 2; assay: Agonist activity at N-terminal HA epitope-tagged wild type 1 human P2Y2 receptor expressed in human 1321N1 cells assessed as increase in intracellular calcium level
Method in brief: as §1, with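 “dark. Agonist was then injected, with fluorescence read at ex 485/em 520 nm for 60 × 0.4 s.” for “dark.”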

P2Y purinoceptor 2 [4] = target: P2Y purinoceptor 2 (Homo sapiens, UniProt P41231, R177A/R180A); assay: Agonist activity at N-terminal HA epitope-tagged human P2Y2 receptor R177A_R180A double mutant expressed in human 1321N1 cells assessed as increase in intracellular calcium level
P2Y purinoceptor 2 (Homo sapiens, UniProt P41231, R177A/R180A), sequence (P41231 whole entry R177A/R180A): as the sequence (P41231 whole entry) above, with R177A, R180A counted along it
Method in brief: (§2)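 1321N1 astrocytoma cells stably expressing mutant receptor (retroviral transfection, G418 selection), loaded with Oregon Green BAPTA-1/AM in Krebs-HEPES pH 7.4 for 1 h at room temperature. Plated at 150000 cells/well and held 20 min at 28 °C in the dark. Efficacy relative to 100 µM carbachol.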

P2Y purinoceptor 2 [5] = target: P2Y purinoceptor 2 (Homo sapiens, UniProt P41231, Y114A); assay: Agonist activity at N-terminal HA epitope-tagged human P2Y2 receptor Y114A mutant expressed in human 1321N1 cells assessed as increase in intracellular calcium level; method in brief: as §2
P2Y purinoceptor 2 (Homo sapiens, UniProt P41231, Y114A), sequence (P41231 whole entry Y114A): as the sequence (P41231 whole entry) above, with Y114A counted along it

P2Y purinoceptor 2 [6] = target: P2Y purinoceptor 2 (Homo sapiens, UniProt P41231, R180A); assay: Agonist activity at N-terminal HA epitope-tagged human P2Y2 receptor R180A mutant expressed in human 1321N1 cells assessed as increase in intracellular calcium level; method in brief: as §2
P2Y purinoceptor 2 (Homo sapiens, UniProt P41231, R180A), sequence (P41231 whole entry R180A): as the sequence (P41231 whole entry) above, with R180A counted along it

P2Y purinoceptor 2 [7] = target: P2Y purinoceptor 2 (Homo sapiens, UniProt P41231, R272A); assay: Agonist activity at N-terminal HA epitope-tagged human P2Y2 receptor R272A mutant expressed in human 1321N1 cells assessed as increase in intracellular calcium level; method in brief: as §2
P2Y purinoceptor 2 (Homo sapiens, UniProt P41231, R272A), sequence (P41231 whole entry R272A): as the sequence (P41231 whole entry) above, with R272A counted along it

P2Y purinoceptor 2 [8] = target: P2Y purinoceptor 2 (Homo sapiens, UniProt P41231, Y198A); assay: Agonist activity at N-terminal HA epitope-tagged human P2Y2 receptor Y198A mutant expressed in human 1321N1 cells assessed as increase in intracellular calcium level; method in brief: as §2
P2Y purinoceptor 2 (Homo sapiens, UniProt P41231, Y198A), sequence (P41231 whole entry Y198A): as the sequence (P41231 whole entry) above, with Y198A counted along it

P2Y purinoceptor 2 [9] = target: T1, P2Y purinoceptor 2; assay: Agonist activity at N-terminal HA epitope-tagged wild type 4 human P2Y2 receptor expressed in human 1321N1 cells assessed as increase in intracellular calcium level relative to carbachol
Method in brief: as §1, with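 “dark. Agonist was then injected, with fluorescence read at ex 485/em 520 nm for 60 × 0.4 s.” for “dark.”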

P2Y purinoceptor 2 [10] = target: P2Y purinoceptor 2 (Homo sapiens, UniProt P41231, R194H); assay: Agonist activity at N-terminal HA epitope-tagged human P2Y2 receptor R194H mutant expressed in human 1321N1 cells assessed as increase in intracellular calcium level; method in brief: as §2
P2Y purinoceptor 2 (Homo sapiens, UniProt P41231, R194H), sequence (P41231 whole entry R194H): as the sequence (P41231 whole entry) above, with R194H counted along it

P2Y purinoceptor 2 [11] = target: P2Y purinoceptor 2 (Homo sapiens, UniProt P41231, R177A); assay: Agonist activity at N-terminal HA epitope-tagged human P2Y2 receptor R177A mutant expressed in human 1321N1 cells assessed as increase in intracellular calcium level; method in brief: as §2
P2Y purinoceptor 2 (Homo sapiens, UniProt P41231, R177A), sequence (P41231 whole entry R177A): as the sequence (P41231 whole entry) above, with R177A counted along it

P2Y purinoceptor 2 [12] = target: T1, P2Y purinoceptor 2; assay: Agonist activity at N-terminal HA epitope-tagged wild type 3 human P2Y2 receptor expressed in human 1321N1 cells assessed as increase in intracellular calcium level relative to carbachol
Method in brief: as §1, with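 “dark. Agonist was then injected, with fluorescence read at ex 485/em 520 nm for 60 × 0.4 s.” for “dark.”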

[13] = tested on: P2Y purinoceptor 2 (Homo sapiens), P41231 [S296A]; assay: Agonist activity at N-terminal HA epitope-tagged human P2Y2 receptor S296A mutant expressed in human 1321N1 cells assessed as increase in intracellular calcium level relative to carbachol
P2Y purinoceptor 2 (Homo sapiens), P41231 [S296A], sequence (P41231 whole entry S296A): as the sequence (P41231 whole entry) above, with S296A counted along it
Method in brief: as §1, with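 “dark. Agonist was then injected, with fluorescence read at ex 485/em 520 nm for 60 × 0.4 s.” for “dark.”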

P2Y purinoceptor 2 [14] = target: P2Y purinoceptor 2 (Homo sapiens, UniProt P41231, Y118A); assay: Agonist activity at N-terminal HA epitope-tagged human P2Y2 receptor Y118A mutant expressed in human 1321N1 cells assessed as increase in intracellular calcium level; method in brief: as §2
P2Y purinoceptor 2 (Homo sapiens, UniProt P41231, Y118A), sequence (P41231 whole entry Y118A): as the sequence (P41231 whole entry) above, with Y118A counted along it

[15] = tested on: P2Y purinoceptor 2 (Homo sapiens), P41231 [Y114A]; assay: Agonist activity at N-terminal HA epitope-tagged human P2Y2 receptor Y114A mutant expressed in human 1321N1 cells assessed as increase in intracellular calcium level relative to carbachol
P2Y purinoceptor 2 (Homo sapiens), P41231 [Y114A], sequence (P41231 whole entry Y114A): as the sequence (P41231 whole entry) above, with Y114A counted along it
Method in brief: as §1, with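 “dark. Agonist was then injected, with fluorescence read at ex 485/em 520 nm for 60 × 0.4 s.” for “dark.”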

P2Y purinoceptor 2 [16] = target: T1, P2Y purinoceptor 2; assay: Agonist activity at N-terminal HA epitope-tagged wild type human P2Y2 receptor expressed in human 1321N1 cells assessed as increase in intracellular calcium level
Method in brief: as §1, with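 “dark. Agonist was then injected, with fluorescence read at ex 485/em 520 nm for 60 × 0.4 s.” for “dark.”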

[17] = tested on: P2Y purinoceptor 2 (Homo sapiens), P41231 [C278S]; assay: Agonist activity at N-terminal HA epitope-tagged human P2Y2 receptor C278S mutant expressed in human 1321N1 cells assessed as increase in intracellular calcium level relative to carbachol
P2Y purinoceptor 2 (Homo sapiens), P41231 [C278S], sequence (P41231 whole entry C278S): as the sequence (P41231 whole entry) above, with C278S counted along it
Method in brief: as §1, with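 “dark. Agonist was then injected, with fluorescence read at ex 485/em 520 nm for 60 × 0.4 s.” for “dark.”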

[18] = tested on: P2Y purinoceptor 2 (Homo sapiens), P41231 [R194H]; assay: Agonist activity at N-terminal HA epitope-tagged human P2Y2 receptor R194H mutant expressed in human 1321N1 cells assessed as increase in intracellular calcium level relative to carbachol
P2Y purinoceptor 2 (Homo sapiens), P41231 [R194H], sequence (P41231 whole entry R194H): as the sequence (P41231 whole entry) above, with R194H counted along it
Method in brief: as §1, with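 “dark. Agonist was then injected, with fluorescence read at ex 485/em 520 nm for 60 × 0.4 s.” for “dark.”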

P2Y purinoceptor 2 [19] = target: T1, P2Y purinoceptor 2; assay: Agonist activity at N-terminal HA epitope-tagged wild type 3 human P2Y2 receptor expressed in human 1321N1 cells assessed as increase in intracellular calcium level; method in brief: as §1
[20] = tested on: P2Y purinoceptor 2 (Homo sapiens), P41231 [Y118A]; assay: Agonist activity at N-terminal HA epitope-tagged human P2Y2 receptor Y118A mutant expressed in human 1321N1 cells assessed as increase in intracellular calcium level relative to carbachol
P2Y purinoceptor 2 (Homo sapiens), P41231 [Y118A], sequence (P41231 whole entry Y118A): as the sequence (P41231 whole entry) above, with Y118A counted along it
Method in brief: as §1, with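 “dark. Agonist was then injected, with fluorescence read at ex 485/em 520 nm for 60 × 0.4 s.” for “dark.”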

[21] = tested on: P2Y purinoceptor 2 (Homo sapiens), P41231 [R177A,R180A]; assay: Agonist activity at N-terminal HA epitope-tagged human P2Y2 receptor R177A_R180A double mutant expressed in human 1321N1 cells assessed as increase in intracellular calcium level relative to carbachol
P2Y purinoceptor 2 (Homo sapiens), P41231 [R177A,R180A], sequence (P41231 whole entry R177A/R180A): as the sequence (P41231 whole entry) above, with R177A, R180A counted along it
Method in brief: as §1, with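 “dark. Agonist was then injected, with fluorescence read at ex 485/em 520 nm for 60 × 0.4 s.” for “dark.”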

[22] = tested on: P2Y purinoceptor 2 (Homo sapiens), P41231 [R177A]; assay: Agonist activity at N-terminal HA epitope-tagged human P2Y2 receptor R177A mutant expressed in human 1321N1 cells assessed as increase in intracellular calcium level relative to carbachol
P2Y purinoceptor 2 (Homo sapiens), P41231 [R177A], sequence (P41231 whole entry R177A): as the sequence (P41231 whole entry) above, with R177A counted along it
Method in brief: as §1, with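 “dark. Agonist was then injected, with fluorescence read at ex 485/em 520 nm for 60 × 0.4 s.” for “dark.”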

1321-N1 = assay: Effect on intracellular calcium level in non transfected human 1321N1 cells
P2Y purinoceptor 2 [23] = target: P2Y purinoceptor 2 (Homo sapiens, UniProt P41231, C278S); assay: Agonist activity at N-terminal HA epitope-tagged human P2Y2 receptor C278S mutant expressed in human 1321N1 cells assessed as increase in intracellular calcium level; method in brief: as §2
P2Y purinoceptor 2 (Homo sapiens, UniProt P41231, C278S), sequence (P41231 whole entry C278S): as the sequence (P41231 whole entry) above, with C278S counted along it

P2Y purinoceptor 2 [24] = target: P2Y purinoceptor 2 (Homo sapiens, UniProt P41231, S296A); assay: Agonist activity at N-terminal HA epitope-tagged human P2Y2 receptor S296A mutant expressed in human 1321N1 cells assessed as increase in intracellular calcium level; method in brief: as §1
P2Y purinoceptor 2 (Homo sapiens, UniProt P41231, S296A), sequence (P41231 whole entry S296A): as the sequence (P41231 whole entry) above, with S296A counted along it

[25] = tested on: P2Y purinoceptor 2 (Homo sapiens), P41231 [R272A]; assay: Agonist activity at N-terminal HA epitope-tagged human P2Y2 receptor R272A mutant expressed in human 1321N1 cells assessed as increase in intracellular calcium level relative to carbachol
P2Y purinoceptor 2 (Homo sapiens), P41231 [R272A], sequence (P41231 whole entry R272A): as the sequence (P41231 whole entry) above, with R272A counted along it
Method in brief: as §1, with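 “dark. Agonist was then injected, with fluorescence read at ex 485/em 520 nm for 60 × 0.4 s.” for “dark.”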

[26] = tested on: P2Y purinoceptor 2 (Homo sapiens), P41231 [Y198A]; assay: Agonist activity at N-terminal HA epitope-tagged human P2Y2 receptor Y198A mutant expressed in human 1321N1 cells assessed as increase in intracellular calcium level relative to carbachol
P2Y purinoceptor 2 (Homo sapiens), P41231 [Y198A], sequence (P41231 whole entry Y198A): as the sequence (P41231 whole entry) above, with Y198A counted along it
Method in brief: as §1, with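 “dark. Agonist was then injected, with fluorescence read at ex 485/em 520 nm for 60 × 0.4 s.” for “dark.”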

Which EC50 (P2Y purinoceptor 2 [1]) does the source give for O=c1ccn([C@@H]2O[C@H](COP(=O)(O)OP(=O)(O)OP(=O)(O)O)[C@@H](O)[C@H]2O)c(=O)[nH]1 [URIDINE TRIPHOSPHATE] here?
The EC50 was 59 nM.

And the Efficacy [2]?
The Efficacy was 130%.

And the EC50 (P2Y purinoceptor 2 [3])?
The EC50 was 781 nM.

And the EC50 (P2Y purinoceptor 2 [4])?
The EC50 was 123 nM.

And the EC50 (P2Y purinoceptor 2 [5])?
The EC50 was 37.2 nM.

What about the EC50 (P2Y purinoceptor 2 [6]) of the same compound?
Its EC50 is 138 nM.

And the EC50 (P2Y purinoceptor 2 [7])?
Its EC50 is 20600 nM.

And the EC50 (P2Y purinoceptor 2 [8])?
The EC50 was 108 nM.

What about the Efficacy (P2Y purinoceptor 2 [9]) of the same compound?
The Efficacy was 138%.

And the EC50 (P2Y purinoceptor 2 [10])?
Its EC50 is 121 nM.

And the EC50 (P2Y purinoceptor 2 [11])?
The EC50 was 50.1 nM.

And the Efficacy (P2Y purinoceptor 2 [12])?
Its Efficacy is 100%.

What about the Efficacy [13] of the same compound?
Its Efficacy is 3%.

And the EC50 (P2Y purinoceptor 2 [14])?
Its EC50 is 157 nM.

And the Efficacy [15]?
The Efficacy was 107%.

What about the Activity (P2Y purinoceptor 2 [16]) of the same compound?
The Activity was “Dose-dependent effect”.

And the Efficacy [17]?
The Efficacy was 86%.

What about the Efficacy [18] of the same compound?
Its Efficacy is 127%.

And the EC50 (P2Y purinoceptor 2 [19])?
The EC50 was 80.4 nM.

And the Efficacy [20]?
The Efficacy was 43%.

And the Efficacy [21]?
The Efficacy was 109%.

And the Efficacy [22]?
Its Efficacy is 133%.

What about the Activity (1321-N1) of the same compound?
The Activity was “inactive”.

What about the EC50 (P2Y purinoceptor 2 [23]) of the same compound?
Its EC50 is 2090 nM.

What about the EC50 (P2Y purinoceptor 2 [24]) of the same compound?
Its EC50 is over 300000 nM.

And the Efficacy [25]?
Its Efficacy is 99%.

And the Efficacy [26]?
Its Efficacy is 128%.
